Assays:
Canis familiaris [1] = assay: Antisecretory activity after ig administration in histamine-stimulated gastric fistula dogs; Range is 4.5-10.0; assay type: functional; details: Canis lupus familiaris, Stomach, po
Outline: (§1)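 Conscious gastric-fistula dogs, fasted 18 h, in Pavlov stands with iv 0.15 M NaCl. After basal collection, histamine is infused iv at 1.0 mg/h (about 6.5 mL/h). At the steady-state plateau, the PG is given intragastrically through a dosing plug and the cannula is closed 30 min. Collections are then taken every 15 min and titrated with 0.1 N NaOH to pH 7.0.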

Rattus norvegicus = assay: Diarrheal effect after ig administration in rats; assay type: functional; details: po
Outline: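 Male Charles River rats, 210–230 g, are fasted 24 h and housed singly. Logarithmically graded oral PG doses are given, N = 6–12. Diarrhea is scored all-or-none at hourly intervals up to 8 h after dosing, and an ED50 is derived.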

[2] = Ratio of ED50 of diarrheal effect to antisecretory effect; assay type: ADME; details: read-out: Therapeutic index
Outline: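 Ratio of the oral diarrheal ED50 in fasted male rats to the ig antisecretory ED50 in histamine-stimulated gastric-fistula dogs.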

Canis familiaris [3] = assay: Antisecretory activity after iv administration in histamine-stimulated Heidenhain pouch dogs; Range is 0.3-1.0; assay type: functional; details: Canis lupus familiaris
Outline: (§2)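 Conscious Heidenhain-pouch dogs, fasted 18 h, with iv saline. Histamine is infused at 1.0 mg/h (about 13.0 mL/h) to a steady plateau. A single iv bolus of PG follows, from ethanol stock diluted in isoosmotic phosphate buffer (≤20% alcohol). Doses are log-spaced, usually 0.1–100 μg/kg, with ≥2 dogs per dose. Acid is measured by titration to pH 7.0 in 15-min samples; ED50 is the 50% inhibition of total acid output.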

Canis familiaris [4] = assay: Antisecretory activity after ig administration in histamine-stimulated gastric fistula dogs; Range is 2.4-3.0; assay type: functional; details: Canis lupus familiaris, Stomach, po; outline: as §1
Canis familiaris [5] = assay: Antisecretory activity after iv administration in histamine-stimulated Heidenhain pouch dogs.; assay type: functional; details: Canis lupus familiaris; outline: as §2
Canis familiaris [6] = assay: Antisecretory activity after ig administration in histamine-stimulated gastric fistula dogs; Range is 6.5-10.0; assay type: functional; details: Canis lupus familiaris, Stomach, po; outline: as §1
Canis familiaris [7] = assay: Antisecretory activity after ig administration in histamine-stimulated gastric fistula dogs; Range is 0.3-1.0; assay type: functional; details: Canis lupus familiaris, Stomach, po; outline: as §1
Canis familiaris [8] = assay: Antisecretory activity after iv administration in histamine-stimulated Heidenhain pouch dogs; Range is 0.1-0.3; assay type: functional; details: Canis lupus familiaris; outline: as §2
Canis familiaris [9] = assay: Antisecretory activity after ig administration in histamine-stimulated gastric fistula dogs; Range is 5.5-10.0; assay type: functional; details: Canis lupus familiaris, Stomach, po; outline: as §1

SMILES | ED50 (Rattus norvegicus) [µg/kg] | selectivity ratio [2] | further results
CCCCC(C)(O)C/C=C/[C@H]1[C@H](O)CC(=O)[C@@H]1C/C=C\CCCC(=O)OC (stereo not given in full) | 124 | 27.6 | ED50 (Canis familiaris [1]): 4.5 µg/kg; ED50 (Canis familiaris [3]): 0.3 µg/kg
CCCCC(C)(C)[C@H](O)/C=C/C1[C@H](O)CC(=O)[C@@H]1C/C=C\CCCC(=O)OC (stereo not given in full) | 10 | 4.2 | ED50 (Canis familiaris [4]): 2.4 µg/kg
CCCCC(C)(O)C/C=C/[C@H]1[C@H](O)CC(=O)[C@@H]1CCC#CCCC(=O)OC (stereo not given in full) |  |  | ED50 (Canis familiaris [5]): > 100 µg/kg
CCCCC(C)(O)C/C=C/[C@H]1[C@H](O)CC(=O)[C@@H]1CC/C=C/CCC(=O)OC (stereo not given in full) |  |  | ED50 (Canis familiaris [5]): 10 µg/kg
CCCCC[C@](C)(O)/C=C/C1[C@H](O)CC(=O)[C@@H]1C/C=C\CCCC(=O)OC (stereo not given in full) | 27 | 4.2 | ED50 (Canis familiaris [6]): 6.5 µg/kg
CCCCC(C)(O)C/C=C/[C@H]1[C@H](O)CC(=O)[C@@H]1CC/C=C\CCC(=O)OC (stereo not given in full) [ENISOPROST] | 62 | 208 | ED50 (Canis familiaris [7]): 0.3 µg/kg; ED50 (Canis familiaris [8]): 0.1 µg/kg
CCCCC(C)(O)C/C=C/[C@H]1[C@H](O)CC(=O)[C@@H]1CCCCCCC(=O)OC (stereo not given in full) [MISOPROSTOL] | 366 | 66.5 | ED50 (Canis familiaris [9]): 5.5 µg/kg; ED50 (Canis familiaris [3]): 0.3 µg/kg

Source: ChEMBL document CHEMBL1122224, “Synthesis and gastric antisecretory properties of 4,5-unsaturated derivatives of 15-deoxy-16-hydroxy-16-methylprostaglandin E1” (J Med Chem, 1983)
